Tests used:
Staphylococcus aureus [1] = assay: Bactericidal activity against 2 hrs peripheral compartment culture samples of Staphylococcus aureus RN4220 MutS2 in two-compartment pharmacokinetic/pharmacodynamic model assessed as effect on bacterial count at 600 mg, bid administered as 0.5 hr infusion; assay type: functional
Summary of the method: (§1)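 An 18-h culture concentrated 50-fold was injected into the peripheral compartment 3 h pre-sampling (~10^8 CFU/ml E. faecalis, 10^9 S. aureus). Counts came from dilution plating (detection limit 2–3 log10 CFU/ml), expressed as Δlog CFU/ml from treatment start. Run in duplicate.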

Staphylococcus aureus [2] = assay: Bactericidal activity against 14 hrs peripheral compartment culture samples of Staphylococcus aureus RN4220 MutS2 in two-compartment pharmacokinetic/pharmacodynamic model assessed as effect on bacterial count at 600 mg, bid administered as 0.5 hr infusion; assay type: functional; summary of the method: as §1
Enterococcus faecalis [3] = assay: Bactericidal activity against 2 hrs peripheral compartment culture samples of Enterococcus faecalis ATCC 29212 in two-compartment pharmacokinetic/pharmacodynamic model assessed as effect on bacterial count at 200 mg, bid administered as 0.5 hr infusion; assay type: functional; summary of the method: as §1
Enterococcus faecalis [4] = assay: Bactericidal activity against 12 hrs peripheral compartment culture samples of Enterococcus faecalis ATCC 29212 in two-compartment pharmacokinetic/pharmacodynamic model assessed as effect on bacterial count at 200 mg, bid administered as 0.5 hr infusion; assay type: functional
Summary of the method: (§2)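 Two-compartment hollow-fibre model in cation-adjusted, protein-free MH broth, 37°C. Linezolid given as simulated 0.5-h infusion twice daily. Inoculum grown 18 h, concentrated 50-fold and placed in the peripheral compartment 3 h before t0. Peripheral samples at set times counted by dilution plating. First 10-fold dilution not plated, limiting detection to 2–3 log10 CFU/ml. Δlog CFU/ml taken from t0 count. Duplicates.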

Enterococcus faecalis [5] = assay: Bactericidal activity against 0.5 hrs peripheral compartment culture samples of Enterococcus faecalis ATCC 29212 in two-compartment pharmacokinetic/pharmacodynamic model assessed as effect on bacterial count at 600 mg, bid administered as 0.5 hr infusion; assay type: functional; summary of the method: as §2
Enterococcus faecalis [6] = assay: Bactericidal activity against 12 hrs peripheral compartment culture samples of Enterococcus faecalis ATCC 29212 in two-compartment pharmacokinetic/pharmacodynamic model assessed as effect on bacterial count at 600 mg, bid administered as 0.5 hr infusion; assay type: functional; summary of the method: as §2
Enterococcus faecalis [7] = assay: Bactericidal activity against 2 hrs peripheral compartment culture samples of Enterococcus faecalis Ef1497 in two-compartment pharmacokinetic/pharmacodynamic model assessed as effect on bacterial count at 800 mg, bid administered as 0.5 hr infusion; assay type: functional; summary of the method: as §1
Enterococcus faecalis [8] = assay: Bactericidal activity against 12 hrs peripheral compartment culture samples of Enterococcus faecalis Ef1497 in two-compartment pharmacokinetic/pharmacodynamic model assessed as effect on bacterial count at 800 mg, bid administered as 0.5 hr infusion; assay type: functional; summary of the method: as §1
Enterococcus faecalis [9] = assay: Bactericidal activity against 13 hrs peripheral compartment culture samples of Enterococcus faecalis Ef1497 in two-compartment pharmacokinetic/pharmacodynamic model assessed as effect on bacterial count at 800 mg, bid administered as 0.5 hr infusion; assay type: functional; summary of the method: as §1
Enterococcus faecalis [10] = assay: Bactericidal activity against 24 hrs peripheral compartment culture samples of Enterococcus faecalis Ef1497 in two-compartment pharmacokinetic/pharmacodynamic model assessed as effect on bacterial count at 800 mg, bid administered as 0.5 hr infusion; assay type: functional; summary of the method: as §1
Enterococcus faecalis [11] = assay: Bactericidal activity against 12 hrs peripheral compartment culture samples of Enterococcus faecalis Ef1497 MutM3 in two-compartment pharmacokinetic/pharmacodynamic model assessed as effect on bacterial count at 200 mg, bid administered as 0.5 hr infusion; assay type: functional; summary of the method: as §2
Enterococcus faecalis [12] = assay: Bactericidal activity against 12 hrs peripheral compartment culture samples of Enterococcus faecalis Ef1497 MutM3 in two-compartment pharmacokinetic/pharmacodynamic model assessed as effect on bacterial count at 600 mg, bid administered as 0.5 hr infusion; assay type: functional; summary of the method: as §2
[13] = Tmax in two-compartment pharmacokinetic/pharmacodynamic model at 600 mg, bid administered as 0.5 hrs infusion; assay type: ADME, organism-based; details: iv
Summary of the method: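 Two-compartment in vitro hollow-fibre model in cation-adjusted, protein-free Mueller-Hinton broth at 37°C. Human total-plasma linezolid profile simulated as 0.5-h infusion every 12 h for 48 h, computer-controlled syringe pump into central compartment. […] Peripheral samples assayed by validated HPLC-UV (quantification limit 0.39 μg/ml). Tmax read directly from concentration-time profiles. Run in duplicate.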

[14] = AUC in two-compartment pharmacokinetic/pharmacodynamic model at 800 mg, bid administered as 0.5 hrs infusion; assay type: ADME; details: iv
[15] = Apparent volume of distribution in two-compartment pharmacokinetic/pharmacodynamic model at 200 mg, bid administered as 0.5 hrs infusion; assay type: ADME, organism-based; details: iv
[16] = Volume of distribution at steady state in two-compartment pharmacokinetic/pharmacodynamic model at 200 mg, bid administered as 0.5 hrs infusion; assay type: ADME, organism-based; details: iv, read-out: Vdss
Staphylococcus aureus [17] = assay: Bactericidal activity against 1 hr peripheral compartment culture samples of Staphylococcus aureus RN4220 in two-compartment pharmacokinetic/pharmacodynamic model assessed as effect on bacterial count at 600 mg, bid administered as 0.5 hr infusion; assay type: functional; summary of the method: as §2
Staphylococcus aureus [18] = assay: Bactericidal activity against 13 hrs peripheral compartment culture samples of Staphylococcus aureus RN4220 in two-compartment pharmacokinetic/pharmacodynamic model assessed as effect on bacterial count at 600 mg, bid administered as 0.5 hr infusion; assay type: functional; summary of the method: as §1
Staphylococcus aureus [19] = assay: Bactericidal activity against 14 hrs peripheral compartment culture samples of Staphylococcus aureus RN4220 in two-compartment pharmacokinetic/pharmacodynamic model assessed as effect on bacterial count at 600 mg, bid administered as 0.5 hr infusion; assay type: functional; summary of the method: as §1
Enterococcus faecalis [20] = assay: T>MIC in Enterococcus faecalis Ef1497 in two-compartment pharmacokinetic/pharmacodynamic model at 800 mg, bid administered as 0.5 hr infusion for 2 days; assay type: functional
[21] = test system: Staphylococcus aureus subsp. aureus RN4220; assay: AUBC (0 to 24 hrs) in Staphylococcus aureus RN4220 in two-compartment pharmacokinetic/pharmacodynamic model at 600 mg, bid administered as 0.5 hr infusion for 2 days; assay type: functional
Summary of the method: (§3)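 Hollow-fibre two-compartment model in cation-adjusted, protein-free MH broth at 37°C. Human total-plasma linezolid profile simulated as 0.5-h infusion every 12 h for 48 h. Concentrated 18-h culture injected into the peripheral compartment 3 h before first sample, giving about 10^8 (E. faecalis) or 10^9 (S. aureus) CFU/ml. Viable counts by dilution plating over 0–24 h. Area indices calculated versus growth control curve. Duplicate runs.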

[22] = test system: Staphylococcus aureus subsp. aureus RN4220; assay: ABBC (0 to 24 hrs) in Staphylococcus aureus RN4220 in two-compartment pharmacokinetic/pharmacodynamic model at 600 mg, bid administered as 0.5 hr infusion for 2 days; summary of the method: as §3
Enterococcus faecalis [23] = assay: ABBC (0 to 24 hrs) in Enterococcus faecalis Ef1497 in two-compartment pharmacokinetic/pharmacodynamic model at 600 mg, bid administered as 0.5 hr infusion for 2 days; assay type: functional; summary of the method: as §3
[24] = Mean residence time in two-compartment pharmacokinetic/pharmacodynamic model at 600 mg, bid administered as 0.5 hr infusion over 24 hrs; assay type: ADME, organism-based; details: in vivo, iv
[25] = Total clearance in two-compartment pharmacokinetic/pharmacodynamic model at 600 mg, bid administered as 0.5 hr infusion over 24 hrs; assay type: ADME, organism-based; details: in vivo, iv
[26] = Apparent volume of distribution in two-compartment pharmacokinetic/pharmacodynamic model at 800 mg, bid administered as 0.5 hr infusion over 24 hrs; assay type: ADME, organism-based; details: in vivo, iv

## CC(=O)NC[C@H]1CN(c2ccc(N3CCOCC3)c(F)c2)C(=O)O1 [LINEZOLID]
Staphylococcus aureus [1]
  log10CFU/ml: 0.02
Staphylococcus aureus [2]
  log10CFU/ml: -0.58
Enterococcus faecalis [3]
  log10CFU/ml: 0.09
Enterococcus faecalis [4]
  log10CFU/ml: 0.14
Enterococcus faecalis [5]
  log10CFU/ml: 0.04
Enterococcus faecalis [6]
  log10CFU/ml: 0.15
Enterococcus faecalis [7]
  log10CFU/ml: -0.13
Enterococcus faecalis [8]
  log10CFU/ml: -0.16
Enterococcus faecalis [9]
  log10CFU/ml: -0.16
Enterococcus faecalis [10]
  log10CFU/ml: -0.04
Enterococcus faecalis [11]
  log10CFU/ml: 0.29
Enterococcus faecalis [12]
  log10CFU/ml: 0.19
[13]
  Tmax: 0.5 h
[14]
  AUC at 0.5 h: 38200 ng·h/mL
[15]
  Vd: 141 L
[16]
  Vd: 120 L
Staphylococcus aureus [17]
  log10CFU/ml: -0.07
Staphylococcus aureus [18]
  log10CFU/ml: -0.22
Staphylococcus aureus [19]
  log10CFU/ml: -0.24
Enterococcus faecalis [20]
  fT>MIC: 80.9%
[21]
  AUBC: 229.4 log10CFU/ml.hr
[22]
  ABBC: -1.21 log10CFU/ml.hr
Enterococcus faecalis [23]
  ABBC: -1.49 log10CFU/ml.hr
[24]
  MRT: 8.1 h
[25]
  clearance: 215 mL/min
[26]
  Vd: 102 L
